Inhibition data for 23 compounds are collected here from PubChem BioAssay AID720508 (The Scripps Research Institute Molecular Screening Center, 2013).

About 500 (0.14%) of roughly 370,000 compounds were called active.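 Rule for the calls: active = inhibition above the mean of compounds falling within the control limits plus 3 SD of them (cut at about 14% in these data); inactive = the rest.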 Only a selection was taken, and actives are over-represented in it overall.

For this test, the target named is Fibrinogen beta chain (Homo sapiens) (UniProt P02675). In words: small molecules displacing Tn7 from DD(E) complex – biochemical, fluorescence polarization, human fibrin, Tn7 probe, primary screen (AID 720508).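 Note: 0% = plate median of compound wells and 100% = 10 µM Aha-Tn7 peptide.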 Conditions: FP displacement of FITC-Tn7 peptide from fibrin DD(E); at 8.3 µM; active compounds read high; 0% = median of compound wells per plate. A digest of the protocol: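 system = human fibrin DD(E) protein | quantity = DD(E) 2 µM final | medium = Tris/NaCl/CaCl2 buffer, pH 7.8 | also added = labelled Tn7 tracer, 0.1 µM | compound dosing = single point at 8.3 µM | timing = compound with protein 10 min, then 3 h after probe, room temperature | signal = FP measurement | benchmarks = Aha-Tn7 high control | repeats = one replicate per compound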
Fibrinogen beta chain (Homo sapiens), sequence (P02675 whole entry, looked up): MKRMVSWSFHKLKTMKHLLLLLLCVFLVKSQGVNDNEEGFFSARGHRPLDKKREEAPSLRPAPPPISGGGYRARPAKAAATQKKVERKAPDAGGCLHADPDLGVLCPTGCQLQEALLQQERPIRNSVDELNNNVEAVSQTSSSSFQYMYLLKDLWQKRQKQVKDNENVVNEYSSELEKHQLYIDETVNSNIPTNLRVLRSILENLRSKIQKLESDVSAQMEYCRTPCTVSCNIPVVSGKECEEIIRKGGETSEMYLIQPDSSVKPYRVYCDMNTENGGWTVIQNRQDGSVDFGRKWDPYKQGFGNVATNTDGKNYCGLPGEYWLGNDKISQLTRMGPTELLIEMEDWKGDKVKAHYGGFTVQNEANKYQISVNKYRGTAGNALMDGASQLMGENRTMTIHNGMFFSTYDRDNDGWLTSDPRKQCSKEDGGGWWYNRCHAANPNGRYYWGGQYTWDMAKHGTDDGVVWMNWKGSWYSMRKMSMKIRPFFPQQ
In general terms: Fluorescence polarisation rises when a labelled molecule tumbles more slowly, as on binding a larger partner.
As for `CC[C@@H]1CCCCc2ccccc2[C@@H](C(=O)C[C@H](O)CC(C)=O)OC1=O`, the inhibition (as a rule, the change of the read-out against control, counted positive when it falls) is 1.6% (inactive). As to `COc1ccc(-n2c(SCC(=O)Nc3ccccc3-c3ccccc3)nnc2-c2cccnc2)cc1`, the inhibition is 6.88% (inactive). Regarding `COc1ccccc1C(=O)N1CCN=C1SCc1cccnc1`, the inhibition is 3.49% (inactive). For `Cc1ccccc1CCNC(=O)C1CCC(=O)N(Cc2ccc(Cl)cc2)C1` (stereo not drawn), the inhibition is 7.94% (inactive). Under `Cc1cc2nc3c(=O)n(Cc4ccccc4)c(=O)[nH]c3nc2cc1N` stands 25.7% (active); under `COc1ccc(C(=O)OCC(=O)NCC2CCCO2)cc1[N+](=O)[O-]` (stereo not drawn), 2.02% (inactive).

Take `CN(CC(=O)Nc1ccc(F)c(F)c1F)C(=O)C1CC(=O)N(C2CCCC2)C1` (stereo not drawn): the inhibition is 0.71% (inactive). Under `NNC(=O)CNC(c1ccccc1)c1cc(Cl)ccc1NC(=O)c1ccccc1` (stereo not drawn) stands 2.82% (inactive).

Consider `Cc1cc(C)cc(N(CCC#N)C(=O)CN2C(=O)NC3(CCCC3)C2=O)c1`, for which the inhibition is -4.5% (inactive). In the case of `C=CCN1CCN(c2ccncc2S(=O)(=O)N2CCN(C)CC2)CC1`, the inhibition is 7.05% (inactive). In the case of `COc1ccc(-n2c(SCC(=O)Nc3sc4c(c3C#N)CCCC4)nnc2-c2ccc(O)cc2)cc1` it was -4.29% (inactive); in that of `COc1cc(OC)cc(C(=O)NCC(=O)OCc2csc(-c3ccccc3)n2)c1`, 1.99% (inactive); in that of `O=C(N=C1SC2CS(=O)(=O)CC2N1Cc1ccccc1)c1ccccc1` (stereo not drawn), 8.78% (inactive). Under `CN(C)CCNC(=O)C(C(=O)c1ccccc1)n1ccccc1=O` (stereo not drawn) stands 8.86% (inactive); under `COC(=O)CSc1snnc1-c1ccc(Cl)c(Cl)c1`, -4.58% (inactive). Under `O=S1(=O)CC(N2CCN(Cc3ccccc3F)CC2)CN1Cc1cn(Cc2cccc(C(F)(F)F)c2)nn1` (stereo not drawn) stands 1.27% (inactive); under `O=C(Nc1cccc(C(=O)NC2CC2)c1)c1ccc(F)c(S(=O)(=O)N2CCOCC2)c1`, 6.51% (inactive); under `O=C(COC(=O)c1ccc(N2CCCC2=O)cc1)c1ccc(OC(F)F)cc1`, -9.52% (inactive).

As to `N#CCSc1ccccc1NC(=O)CN1C(=O)NC(CCc2ccccc2)C1=O` (stereo not drawn), the inhibition was -8.31% (inactive). As for `CN(C(=O)C1CCN(c2ncnc3c2nc2n3CCCCC2)CC1)C1CCCCC1`, the inhibition was -2.26% (inactive).

On to `COC(=O)CNC(=O)C(CCSC)NC(C)=O` (stereo not drawn), for which the inhibition is 3.11% (inactive). In the case of `O=C(/C=C/c1ccccc1[N+](=O)[O-])NCC1CCCO1` (stereo not drawn) it was 14.7% (active). Under `C=C(C)C#CC(Cc1ccccc1)N(CC1CC1)/C(N)=N/C(=O)OCc1ccccc1` (stereo not drawn) stands 1.85% (inactive).
